The source made the active and inactive calls. The calls are words filed in the database; no cut-off is given here.
Legend:
HeLa [1] = assay: Downregulation of Bcl-2 expression in human HeLa cells at 250 to 500 nM after 24 to 48 hrs by Western blot analysis; assay type: functional, cell-based
Summary of the method: (§1)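 HeLa cells treated for 24 or 48 h, washed twice with ice-cold PBS and lysed on ice 30 min; lysates spun at 15000 ×g, 4 °C. Protein (20 μg) resolved by SDS–PAGE on 7.5–15% gels and blotted to PVDF. Specific primary antibodies for 2 h at room temperature, then peroxidase secondary for 60 min, ECL detection. Membranes stripped and reprobed for β-actin as loading control.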

A549 [2] = assay: Ratio of CA-4 IC50 to compound IC50 for human A549 cells after 72 hrs by MTT assay; assay type: functional
HeLa [3] = assay: Ratio of compound IC50 to CA-4 IC50 for human HeLa cells after 72 hrs by MTT assay; assay type: functional
HL-60 = assay: Ratio of compound IC50 to CA-4 IC50 for human HL60 cells after 72 hrs by MTT assay; assay type: functional
Jurkat [4] = assay: Cell cycle arrest in human Jurkat cells assessed as decrease in accumulation of cells at S phase after 24 hrs by propidium iodide staining based flow cytometric analysis; assay type: functional
Summary of the method: (§2)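 HeLa or Jurkat cells (5 × 10⁵, exponential growth) treated 24 h with 31–500 nM compound. Cells fixed in ice-cold 70% ethanol, treated with lysis buffer containing RNase A and 0.1% Triton X-100, then stained with propidium iodide. DNA content measured by flow cytometry to give phase distribution. Mean ± SEM of three independent experiments.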

LoVo = assay: Resistance ratio of IC50 for human doxorubicin-resistant LoVo/DX cells overexpressing P-glycoprotein to IC50 for human LoVo cells; assay type: functional
CCRF-CEM [5] = assay: Resistance ratio of IC50 for human vinblastine-resistant CEM/VBL100 cells overexpressing P-glycoprotein to IC50 for human CEM cells; assay type: functional
HT-29 = assay: Ratio of CA-4 IC50 to compound IC50 for human HT-29 cells after 72 hrs by MTT assay; assay type: functional
HeLa [6] = assay: Induction of apoptosis in human HeLa cells at 500 nM after 24 to 48 hrs by Annexin V-FITC/propidium iodide staining based biparametric cytofluorimetric analysis; assay type: functional, cell-based
Summary of the method: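 HeLa cells treated at 250 or 500 nM for 24 or 48 h, then labelled with annexin-V-FITC (phosphatidylserine) plus propidium iodide. Red and green fluorescence measured by biparametric flow cytometry. Mean ± SEM of three independent experiments.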

HeLa [7] = assay: Induction of apoptosis in human HeLa cells assessed as caspase-3 activation at 250 to 500 nM after 24 to 48 hrs by Western blot analysis; assay type: functional, cell-based; summary of the method: as §1
HeLa [8] = assay: Induction of apoptosis in human HeLa cells assessed as mitochondrial polarization; assay type: functional, cell-based
HeLa [9] = assay: Cell cycle arrest in human HeLa cells assessed as decrease in accumulation of cells at G1 phase after 24 hrs by propidium iodide staining based flow cytometric analysis; assay type: functional; summary of the method: as §2
HeLa [10] = assay: Antiproliferative activity against human HeLa cells after 72 hrs by MTT assay; assay type: functional, cell-based
Jurkat [11] = assay: Cell cycle arrest in human Jurkat cells assessed as accumulation of cells at G2/M phase after 24 hrs by propidium iodide staining based flow cytometric analysis; assay type: functional; summary of the method: as §2
[12] = Antiproliferative activity against human vinblastine-resistant CEM/VBL100 cells overexpressing P-glycoprotein after 72 hrs by MTT assay; assay type: functional, cell-based; conditions: CEM/VBL100, 72 h
A549 [13] = assay: Resistance ratio of IC50 for human taxol-resistant A549-T12 cells expressing tubulin mutant gene to IC50 for human A549 cells; assay type: functional
Jurkat [14] = assay: Cell cycle arrest in human Jurkat cells assessed as decrease in accumulation of cells at G1 phase after 24 hrs by propidium iodide staining based flow cytometric analysis; assay type: functional; summary of the method: as §2
[15] = Antiproliferative activity against human doxorubicin-resistant LoVo/DX cells overexpressing P-glycoprotein after 72 hrs by MTT assay; assay type: functional, cell-based
Summary of the method: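 Resistant sublines cultured under selection: LoVo^Doxo (doxorubicin-resistant LoVo subclone) in complete Ham's F12 with doxorubicin 0.1 μg/mL; A549-T12 in complete DMEM with taxol 12 nM. Seeded at 8 × 10³ per well, 18 h preincubation, then 72 h compound exposure at 37 °C. MTT read-out.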

CCRF-CEM [16] = assay: Antiproliferative activity against human CEM cells after 72 hrs by MTT assay; assay type: functional, cell-based

For `CCOc1ccc(-c2sc(NC)nc2-c2cc(OC)c(OC)c(OC)c2)cc1`, the Activity (HeLa [1]) was “Active”, the “Ratio IC50” value (A549 [2]) was 5 and the “Ratio IC50” value (HeLa [3]) was 2. For the same compound, the “Ratio IC50” value (HL-60) was 2, the Activity (Jurkat [4]) was “Dose-dependent effect” and the “Ratio IC50” value (LoVo) was 0.5. For the same compound, the “Ratio IC50” value (CCRF-CEM [5]) was 2.9, the “Ratio IC50” value (HT-29) was 1000 and the Activity (HeLa [6]) was “Active”. The Activity (HeLa [7]) was “Active”, the Activity (HeLa [8]) was “Active” and the Activity (HeLa [9]) was “Dose-dependent effect”. For the same compound, the IC50 (HeLa [10]) was 13.2 nM, the Activity (Jurkat [11]) was “Dose-dependent effect” and the IC50 [12] was 1.2 nM. For the same compound, the “Ratio IC50” value (A549 [13]) was 0.5, the Activity (Jurkat [14]) was “Dose-dependent effect” and the IC50 [15] was 14.5 nM. For the same compound, the IC50 (CCRF-CEM [16]) was 0.8 nM.

Source: ChEMBL document CHEMBL2202972, “Synthesis and biological evaluation of 2-substituted-4-(3',4',5'-trimethoxyphenyl)-5-aryl thiazoles as anticancer agents” (Bioorg Med Chem, 2012)
